OX1R antag-1: OX1R (human) antagonism. inhibition, % at 6.6 µM. OX1R-expressing cells, FRET antagonist read-out. 1.8% of 330,000 active; in the data active = inhibition mostly above about 38%, no sharp cut-off; inactive = mostly below about 40%;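 also: 0% = agonist challenge alone and 100% = reference antagonist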
OX1R antag-2: antagonists of human orexin 1 receptor. CHO/OX1R cells, Fluo-8 calcium fluorescence, orexin A. inhibition, % at 5 µM. 0.43% of 330,000 active. AID 434989;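 active = inhibition above its plate's threshold, mean inhibition of all tested compounds on the plate plus 3 SD, cut at about 37% in these data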;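 also: 0% = orexin A challenge wells and 100% = SB-334867-A antagonist wells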
GPR7 antagonist: human neuropeptides B/W receptor 1 antagonism | P48145 | 1.1% of 290,000 active | AID 1861 | inhibition, % at 4.4 µM | GPR7-expressing cells, fluorescence antagonist assay; in the data active = inhibition above about 16%, passing the limit was not always enough;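 also: cells stimulated with the agonist NPW; 0% = agonist with vehicle and 100% = vehicle without agonist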
Target sequence (P48145 whole entry, looked up): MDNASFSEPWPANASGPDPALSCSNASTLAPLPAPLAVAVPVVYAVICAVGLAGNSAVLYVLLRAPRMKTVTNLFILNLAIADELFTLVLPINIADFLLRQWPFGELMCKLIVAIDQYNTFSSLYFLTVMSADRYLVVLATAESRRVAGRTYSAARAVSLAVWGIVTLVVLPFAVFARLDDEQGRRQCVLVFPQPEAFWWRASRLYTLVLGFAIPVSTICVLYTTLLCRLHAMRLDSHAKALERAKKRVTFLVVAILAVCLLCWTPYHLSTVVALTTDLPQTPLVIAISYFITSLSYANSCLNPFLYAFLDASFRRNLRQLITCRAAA
TAAR1 agonist: human TAAR1 agonism | CHO RD-HGA16 TAAR1, Fluo-8 calcium fluorescence; vehicle wells 0%, saturating PEA agonist 100% | activation, % at 3 µM | 0.99% of 360,000 active | AID 624467;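 active = activation above the mean activation of all test compounds in the run plus 3 SD, cut at about 38% in these data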
Target sequence (Q96RJ0 whole entry, looked up): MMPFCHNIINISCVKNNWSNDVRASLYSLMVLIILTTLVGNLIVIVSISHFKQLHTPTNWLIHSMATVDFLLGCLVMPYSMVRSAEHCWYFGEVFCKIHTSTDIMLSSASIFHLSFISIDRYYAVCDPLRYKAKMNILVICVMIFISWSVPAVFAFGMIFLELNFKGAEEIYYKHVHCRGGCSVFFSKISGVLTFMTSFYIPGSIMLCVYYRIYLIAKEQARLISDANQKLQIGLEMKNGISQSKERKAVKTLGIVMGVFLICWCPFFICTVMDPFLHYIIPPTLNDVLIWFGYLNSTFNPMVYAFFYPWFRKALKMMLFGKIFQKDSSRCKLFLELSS
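Signal – calcium-sensitive Fluo-8 signal, excitation 470-495, emission 515-575 nm · System – RD-HGA16 (CHO) cells co-expressing Gα16 and hTAAR1 · Incubation – 17-24 h seeding, 75 min 37 °C dye, 30 min RT · Compound dosing – 3 µM single concentration · Repeats – no replicates (n 1)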
TAAR1 antag: human TAAR1 antagonism. Q96RJ0. CHO RD-HGA16 TAAR1, Fluo-8 calcium fluorescence, antagonist. inhibition, % at 3 µM. 1.5% of 360,000 active;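 active = inhibition above a per-plate cutoff, the mean inhibition of test compounds on that plate plus 3 SD, cut at about 49% in these data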;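 also: 0% = DMSO plus EC80 beta-PEA response and 100% = DMSO alone without agonist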
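Test system – hTAAR1-expressing CHO RD-HGA16 cells, Gα16-coupled · Also added – β-PEA at EC80 concentration, post-compound challenge · Compound – 3 µM, single point · Incubation – dye loading 75 min at 37 °C, then 30 min room temperature · Measured by – Fluo-8 intracellular calcium dye fluorescence, real-time kinetic reads · Benchmarks – vehicle and agonist controls · Replicates – singlicate, one well per test compound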
CHO parental Ca: counter-screen for OX1R antagonists: effect in parental CHO cells; parental CHO-K1, ATP-induced calcium, Fluo-8 fluorescence; inhibition, % at 5.6 µM; 0.63% of 330,000 active;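 active = inhibition above that plate's mean sample inhibition plus 3 SD, cut at about 26% in these data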;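 also: 0% = ATP-challenged DMSO wells and 100% = DMSO wells without ATP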
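Material – parental CHO cells · Reagent – ATP stimulus · Compound – single nominal dose of 5.6 µM per compound · Detection – Fluo-8 fluorescence · Read-out basis – percent inhibition of calcium signal · Controls – ATP-challenged DMSO wells low, unchallenged DMSO wells high · Repeats – no replicates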
Active calls of the source: *; · = no result shown. Shown are actives, neighbours in structure and some others; about 4.6% of the full set was active somewhere.

SMILES	OX1R antag-1	OX1R antag-2	GPR7 antagonist	TAAR1 agonist	TAAR1 antag	CHO parental Ca
C=CCOc1cccc(C(=O)N2CCCC(Nc3ccc(F)cc3)C2)c1 (stereo not given)	26	-18	-1	4	-9	-17
CC(=O)Nc1cccc(-c2ccnc3c2CC(C)(C(=O)Nc2cccc(Oc4ccccc4)c2)O3)c1 (stereo not given)	·	·	·	2	-8	·
Cc1cccn2c(CNC3CCCc4ccccc43)c(C(=O)N3CCOCC3)nc12 (stereo not given)	21	-22	-4	7	-10	-16
Cc1ccc2c(c1)N(C(=O)CCC(=O)N1CCN(c3cccc(C)c3C)CC1)CCO2	40*	-28	-2	-2	27	-24
COc1ccc(S(=O)(=O)N(C)C)cc1NC(=O)C1CCN(c2ncnc3sc(C)c(C)c23)CC1	·	·	·	11	22	·
COC(=O)c1cc2c(ccn2-c2ccc(F)cc2)n1CC(C)C	27	-52	15	44*	-17	-34
C[C@@H]1CN([C@@H](C)CO)C(=O)CCCn2cc(nn2)CO[C@H]1CN(C)C(=O)Nc1ccccc1F	·	·	·	1	-5	·
O=C1c2ccccc2-c2nccnc21	111*	-8	4	7	9	-4
CCc1ccc(NC(=O)CCC(=O)c2ccc(C)cc2)cc1	-12	-2	20	-3	-25	31*
CN1CC[C@@H]2CN(S(=O)(=O)c3ccccc3)[C@H](c3ccccc3Br)C[C@@H]21	·	·	·	2	-1	·
CN1CCN(c2ccccc2NC(=O)c2ccc([N+](=O)[O-])o2)CC1	71*	-23	16	·	·	-18
Cc1nnc(N/N=C/c2c(Cl)cccc2Cl)n1N	61*	-15	-2	0	3	-5
COc1ccccc1NC(=O)CSc1nnc(CCNC(=O)c2ccc(C)cc2)n1C	22	-14	0	12	11	-13
O=C(Nc1cccc(O)c1)c1cnn2cccnc12	11	-14	-5	4	-3	-14
NC(c1ccccc1)c1csc(Nc2ccc(C(F)(F)F)cn2)n1 (stereo not given)	·	·	·	10	0	·
COc1ccc(COc2cccnc2N)cc1	2	-6	20*	5	-5	-1
CCc1ccc(/C=C/C(=O)C2C(=O)c3ccccc3C2=O)cc1	22	8	4	21	14	35*
CCOc1ccc(OCC(=O)OCC(=O)NNC(=O)c2ccc([N+](=O)[O-])cc2)cc1	57*	3	·	1	2	7
COC(=O)c1cc2c(c3c4cc(OC)ccc4n(S(=O)(=O)c4ccc(F)cc4)c13)C(=O)N(CC(C)C)C2	·	·	·	-2	-47	·
CCOC(=O)N1CCN(C2=C(NS(=O)(=O)c3ccccc3)C(=O)c3ccccc3C2=O)CC1	68*	-27	-9	10	-31	-30
NC(=O)/C(=C\c1ccc([N+](=O)[O-])o1)c1ccco1	·	·	·	0	-12	·
CCOc1ccc(NS(=O)(=O)c2ccc(C(=O)N(C)CC(=O)Nc3ccc(OC)cc3)cc2)cc1	20	-13	·	2	-11	5
C=CCn1c(C)cc(C(=O)CSc2nc3ccccc3[nH]2)c1C	42*	46*	-7	17	60*	21
O=C1NC(=S)NC1=Cc1ccccc1O	·	·	·	47*	12	·
O=C(OCc1nnc(-c2ccc([N+](=O)[O-])cc2)o1)C1CC(=O)N(CCc2ccccc2)C1 (stereo not given)	60*	-10	·	-4	4	-2
SMILES	OX1R antag-1	OX1R antag-2	GPR7 antagonist	TAAR1 agonist	TAAR1 antag	CHO parental Ca
CCCCCCCCSC1=CC(=O)C(OC)=C(OC)C1=O	·	·	·	21	-10	·
CC(=O)C(C(C)=O)c1c(Cl)c(O)c(O)c2c(C(=O)c3ccccc3)coc12	34	-8	-10	39*	29	-29
COc1ccc(CN2CC(=O)N(c3cc(Cl)ccc3OC)C2=S)cc1OC	25	-8	-10	7	8	-14
CC1=C(C(=O)Nc2ccc(C(=O)NC(C)c3ccccc3)cc2)SCCO1 (stereo not given)	9	-4	-3	2	-6	-2
COc1ccccc1CNc1ncnc2sccc12	47*	-4	2	2	10	41*
Cc1nn(-c2ccccc2)c(C)c1NC(=O)COC(=O)/C=C/c1ccccc1	15	-3	·	19	60*	1
N#Cc1cc(Oc2cccc3cccnc23)c(-n2nnc3ccccc32)cc1C#N	18	46*	-12	3	4	22
CC(C)(COC(=O)c1ccccc1)N1CC2CCC(C1)O2	·	·	·	-1	5	·
C[C@H](O)[C@@H]1CN2CCc3ccc(-c4ccc5c(c4)OCO5)cc3[C@@H]2C[C@@H]1N(C)C(=O)NC1CCCCC1	·	·	·	-1	-21	·
COc1ccc(CNC(=O)c2c(C)oc3c2C(=O)c2ccccc2C3=O)cc1	30	5	-1	4	2	8
O=[N+]([O-])c1ccccc1N/N=C/c1c[nH]c2ccccc12	50	3	-10	-2	1	-7
COc1ccc(C(=O)N2CCC[C@H]2C(=O)N2CCC[C@@H]2C(=O)NCc2ccccc2)cc1F	·	·	·	0	12	·
Cc1ccc(NC(=O)C2CCN(c3ncnc4sc(C)c(C)c34)CC2)cc1S(=O)(=O)N(C)C	20	-31	·	7	34	-6
COc1ccc(Cl)cc1N(CC(=O)NC1CC1)S(=O)(=O)c1ccc(C)c([N+](=O)[O-])c1	17	-25	0	10	16	8
COCc1[nH]nc2c1C(c1ccc(OC)c(OC)c1)C(C#N)=C(N)O2 (stereo not given)	25	-8	-9	8	-3	4
CN(C)CC(CCC(CN(C)C)C(=O)c1ccccc1)C(=O)c1ccccc1 (stereo not given)	·	·	38*	·	·	·
Cc1ccc(C(=O)N2CCC[C@@H]2C(=O)N2CCC[C@H]2C(=O)NCc2ccccc2)cc1C	·	·	·	0	-9	·
COc1cccc(C(=O)N[C@H](C(=O)N2CCC[C@H]2C(=O)NCc2ccccc2)c2ccccc2)c1	·	·	·	1	0	·
O=C(Nc1ccccc1)C1C2CCC3C(CCC21)C3(Cl)Cl (stereo not given)	40	-4	7	4	-4	-17
Cc1nn(-c2nc3ccccc3s2)c(C)c1Oc1ccccc1O	38	67*	-9	·	·	32*
COc1ccccc1NC(=O)CSc1nc2ccccc2c(=O)n1C	48*	21	18	6	31	50*
CCOc1ccc(-n2c(=S)sc3c(=O)[nH]c(SCC(=O)C(C)(C)C)nc32)cc1	48*	1	-7	14	4	-8
O=c1cc(N2CCc3ccccc3C2)[nH]c(=O)n1C1CCCCC1	15	-21	2	3	-6	-9
Brc1ccc(-c2nnc(Cc3ccccc3)o2)cc1	7	-21	2	5	-16	-2
